The values below come from ChEMBL document CHEMBL1221374, “Synthesis, proapoptotic screening, and structure-activity relationships of novel aza-lupane triterpenoids” (Bioorg Med Chem Lett, 2010).

pIC50: −log10 of the molar value.

In experiment [1] the test system is OVCAR-3. In words: Cytotoxicity against human OVCAR-3 cells after 120 hrs by MTS assay. The settings on record: OVCAR-3, 120 h. A general note: Tetrazolium assays rely on reduction of a dye to a coloured formazan, in cell work by metabolically active cells.
The next experiment deals with SK-MEL-2. In words: Cytotoxicity against human SK-MEL-2 cells after 72 hrs by MTS assay. The note with it: SK-MEL-2, 72 h. Format: functional, cell-based. An outline of the steps: (§1)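 Cells (1 × 10^4/well) seeded the evening before. Compounds were taken from 10 mM DMSO stock into growth medium and tested at 2, 10, 25, 50 and 75 µM, four wells each, with DMSO-matched controls. Exposure was 72 h, then MTS reagent for 1.5-4 h at 37 °C, and formazan A490 was read against DMSO-treated cells. IC50 is the mean of four wells from one experiment, or of three experiments where stated.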

The next experiment relates to Daoy. Put plainly: Cytotoxicity against human DaOY cells after 72 hrs by MTS assay. It counts as functional, cell-based. An outline of the steps:
as §1

A further experiment deals with HT-29. Put plainly: Cytotoxicity against human HT-29 cells after 72 hrs by MTS assay. The note with it: HT-29, 72 h. Format: functional, cell-based. An outline of the steps: as §1
The next experiment deals with MCF7. In words: Cytotoxicity against human MCF7 cells after 72 hrs by MTS assay. The note with it: MCF7, 72 h. It counts as functional, cell-based. An outline of the steps: as §1
For the next experiment, the system named is A-375. In words: Cytotoxicity against human A375 cells after 72 hrs by MTS assay. The settings on record: A-375, 72 h. It counts as functional, cell-based. An outline of the steps:
as §1

For experiment [2], the system named is OVCAR-3. Put plainly: Cytotoxicity against human OVCAR-3 cells after 72 hrs by MTS assay. It counts as functional, cell-based. The note with it: OVCAR-3, 72 h.
Experiment [3] is described as follows: Cytotoxicity against human LN229 cells after 72 hrs by MTS assay. Format: functional, cell-based. The settings on record: LN-229, 72 h. An outline of the steps:
as §1

By pIC50 is commonly meant −log10 of the IC50, conventionally taken in molar units. Take `C=C(C)[C@@H]1CC[C@]2(C(=O)O)CC[C@]3(C)[C@H](CC[C@@H]4[C@@]5(C)CCC(N)C(C)(C)[C@@H]5CC[C@]43C)[C@@H]12` (stereo not given in full): the pIC50 is 4.85 with OVCAR-3 [1], 5.10 in the experiment with SK-MEL-2 and 5.15 in the experiment on Daoy.
`C=C(C)[C@@H]1CC[C@]2(C(=O)O)CC[C@]3(C)[C@H](CC[C@@H]4[C@@]5(C)CCC(NCCO)C(C)(C)[C@@H]5CC[C@]43C)[C@@H]12` (stereo not given in full): the negative-log IC50 (pIC50) in the experiment with SK-MEL-2 was 4.44; in the experiment with Daoy, more than 5.70; in the experiment on HT-29, 4.80; in the experiment with MCF7, 4.46; with A-375, 4.85; in the experiment on OVCAR-3 [2], 4.55.
With `C=C(C)[C@@H]1CC[C@]2(C(=O)O)CC[C@]3(C)[C@H](CC[C@@H]4[C@@]5(C)CCC(NCCc6ccc(O)c(O)c6)C(C)(C)[C@@H]5CC[C@]43C)[C@@H]12` (stereo not given in full), the pIC50 in the experiment on SK-MEL-2 is 4.72; in experiment [3], 4.54; in the experiment with Daoy, 4.52; with HT-29, 4.19; in the experiment with MCF7 it was 4.43; with OVCAR-3 [2], 4.66.
Turning to `C=C(C)[C@@H]1CC[C@]2(CO)CC[C@]3(C)[C@H](CC[C@@H]4[C@@]5(C)CCC(NCCc6ccc(O)cc6)C(C)(C)[C@@H]5CC[C@]43C)[C@@H]12` (stereo not given in full), the pIC50 is 5.30 with OVCAR-3 [1]; 5.70 in the experiment on SK-MEL-2; 5.10 in experiment [3]; more than 5.70 with Daoy; 5.70 with HT-29; 5.30 in the experiment on MCF7. This compound gave a pIC50 with A-375 of 5.40.
In the case of `C=C(C)[C@@H]1CC[C@]2(CO)CC[C@]3(C)[C@H](CC[C@@H]4[C@@]5(C)CCC(NCCc6ccc(O)c(O)c6)C(C)(C)[C@@H]5CC[C@]43C)[C@@H]12` (stereo not given in full), the pIC50 with OVCAR-3 [1] was 5.40; with SK-MEL-2, 4.77; in experiment [3], 5.05; with Daoy, 5.00; in the experiment with HT-29 it was 5.22; in the experiment on MCF7, 4.77. The compound further gave a pIC50 with A-375 of 5.22.
For the compound `C=C(C)[C@@H]1CC[C@]2(CO)CC[C@]3(C)[C@H](CC[C@@H]4[C@@]5(C)CCC(NCCOC)C(C)(C)[C@@H]5CC[C@]43C)[C@@H]12` (stereo not given in full), the pIC50 with OVCAR-3 [1] was 4.66; with SK-MEL-2, 5.15; in the experiment with Daoy, 5.10; with HT-29 it was 4.72; with MCF7 it was 5.10; in the experiment with A-375, 5.15.
On to `C=C(CO)[C@@H]1CC[C@]2(CO)CC[C@]3(C)[C@H](CC[C@@H]4[C@@]5(C)CC[C@H](N)C(C)(C)[C@@H]5CC[C@]43C)[C@@H]12`, for which the pIC50 in the experiment on OVCAR-3 [1] is 4.85; with SK-MEL-2 it was 4.47; in experiment [3], 4.77; in the experiment with Daoy, 4.51; with HT-29 it was 4.77; with MCF7 it was 4.82. The same compound showed a pIC50 with A-375 of 5.22.
For the compound `C=C(CO)[C@@H]1CC[C@]2(CO)CC[C@]3(C)[C@H](CC[C@@H]4[C@@]5(C)CC[C@H](NCCc6ccc(O)cc6)C(C)(C)[C@@H]5CC[C@]43C)[C@@H]12`, the pIC50 in the experiment on OVCAR-3 [1] was 4.64; in the experiment with SK-MEL-2 it was 4.42; in experiment [3], 4.77; in the experiment with Daoy, 4.49; with HT-29 it was 4.68; in the experiment on MCF7, 4.77. Moreover, in the experiment with A-375, the pIC50 is 5.22.
On to `C=C(CO)[C@@H]1CC[C@]2(CO)CC[C@]3(C)[C@H](CC[C@@H]4[C@@]5(C)CC[C@H](NCc6ccc7c(c6)OCO7)C(C)(C)[C@@H]5CC[C@]43C)[C@@H]12`, for which the pIC50 was 4.70 in the experiment on OVCAR-3 [1]; 4.77 in the experiment on SK-MEL-2; 4.14 in experiment [3]; 4.80 in the experiment with Daoy; less than 4.12 with HT-29; 4.12 with MCF7. The pIC50 with A-375 is less than 4.12.
Turning to `C=C(CO)[C@@H]1CC[C@]2(CO)CC[C@]3(C)[C@H](CC[C@@H]4[C@@]5(C)CC[C@H](NCCOC)C(C)(C)[C@@H]5CC[C@]43C)[C@@H]12`, the pIC50 with OVCAR-3 [1] was 4.40; in the experiment on SK-MEL-2, 4.42; in experiment [3] it was 4.42; in the experiment with Daoy, 4.47; in the experiment with HT-29, 4.33; with MCF7, 4.40. The compound also gave a pIC50 with A-375 of 4.74.
Consider `C=C(CNCCc1ccc(O)cc1)[C@@H]1CC[C@]2(CO)CC[C@]3(C)[C@H](CC[C@@H]4[C@@]5(C)CCC(=O)C(C)(C)[C@@H]5CC[C@]43C)[C@@H]12`, for which the pIC50 in the experiment with SK-MEL-2 is 4.80; in experiment [3], 5.10; with Daoy, 4.77; with HT-29, 5.40; in the experiment on MCF7 it was 5.22; in the experiment on A-375 it was 5.22.
For the compound `C=C(CNCCO)[C@@H]1CC[C@]2(CO)CC[C@]3(C)[C@H](CC[C@@H]4[C@@]5(C)CC[C@H](O)C(C)(C)[C@@H]5CC[C@]43C)[C@@H]12`, the pIC50 in the experiment with SK-MEL-2 is 4.82; in the experiment on Daoy it was 4.46.
For `C=C(CNCCc1ccc(O)cc1)[C@@H]1CC[C@]2(CO)CC[C@]3(C)[C@H](CC[C@@H]4[C@@]5(C)CC[C@H](O)C(C)(C)[C@@H]5CC[C@]43C)[C@@H]12`, in that order: 4.80 and 4.80.
`C=C(CNCCO)[C@@H]1CC[C@]2(CO)CC[C@]3(C)[C@H](CC[C@@H]4[C@@]5(C)CCC(NCCO)C(C)(C)[C@@H]5CC[C@]43C)[C@@H]12` (stereo not given in full): the pIC50 in the experiment on SK-MEL-2 was 5.15; in experiment [3], 4.80; with Daoy, 4.89; in the experiment with HT-29, 5.70; with MCF7, 5.22; with A-375 it was 5.22.
Consider `C=C(CNCCO)[C@@H]1CC[C@]2(CO)CC[C@]3(C)[C@H](CC[C@@H]4[C@@]5(C)CCC(NCCc6ccc(O)c(O)c6)C(C)(C)[C@@H]5CC[C@]43C)[C@@H]12` (stereo not given in full), for which the pIC50 was 5.30 in the experiment with SK-MEL-2; 4.49 in experiment [3]; 5.30 in the experiment on Daoy; 5.40 with HT-29; 5.40 in the experiment on MCF7; 5.15 with A-375.
For `C=C(CNCCO)[C@@H]1CC[C@]2(CO)CC[C@]3(C)[C@H](CC[C@@H]4[C@@]5(C)CCC(NCc6ccc7c(c6)OCO7)C(C)(C)[C@@H]5CC[C@]43C)[C@@H]12` (stereo not given in full), the pIC50 with OVCAR-3 [1] was 4.19; in the experiment on SK-MEL-2 it was 5.40; in experiment [3] it was 4.49; with Daoy, 4.89; with HT-29 it was 5.30; with MCF7 it was 4.89. For the same compound, the pIC50 with A-375 was 5.30.
Turning to `C=C(CNCCO)[C@@H]1CC[C@]2(CO)CC[C@]3(C)[C@H](CC[C@@H]4[C@@]5(C)CCC(NCCOC)C(C)(C)[C@@H]5CC[C@]43C)[C@@H]12` (stereo not given in full), the pIC50 is 5.10 in the experiment on SK-MEL-2; 4.55 in experiment [3]; 5.30 with Daoy; 5.70 in the experiment with HT-29; 4.96 in the experiment with MCF7; 5.40 with A-375.
Regarding `C=C(C)[C@@H]1CC[C@]2(C(=O)O)CC[C@]3(C)[C@H](CC[C@@H]4[C@@]5(C)CC[C@H](O)C(C)(C)[C@@H]5CC[C@]43C)[C@@H]12` [BETULINIC ACID], the pIC50 with OVCAR-3 [1] was 4.40; with SK-MEL-2 it was 5.15; in experiment [3] it was 4.54; in the experiment on Daoy it was 4.96; in the experiment with HT-29, 4.51; with MCF7, 4.52. Further, the pIC50 in the experiment with A-375 was 4.66.
